Source: ChEMBL document CHEMBL1154792, “chi-Conopeptide pharmacophore development: toward a novel class of norepinephrine transporter inhibitor (Xen2174) for pain” (J Med Chem, 2009)
Activity calls are given as the source filed them. No cut-off for these calls is given here. Where a SMILES comes first, the peptide text is derived from it. Bridges are numbered along the chain shown (N, C = ends). [ ]: non-standard residue; d: D form. Pro(3S-OH) = O=C(O)[C@H]1NCC[C@@H]1O; Cha = N[C@@H](CC1CCCCC1)C(=O)O; pGlu = O=C1CC[C@@H](C(=O)O)N1

The molecules below were run against Sodium-dependent noradrenaline transporter (Homo sapiens, UniProt P23975) (assay: Displacement of [3H]nisoxetine from human NET expressed in COS7 cells). Conditions: COS-7.
Sequence of Sodium-dependent noradrenaline transporter (P23975 whole entry): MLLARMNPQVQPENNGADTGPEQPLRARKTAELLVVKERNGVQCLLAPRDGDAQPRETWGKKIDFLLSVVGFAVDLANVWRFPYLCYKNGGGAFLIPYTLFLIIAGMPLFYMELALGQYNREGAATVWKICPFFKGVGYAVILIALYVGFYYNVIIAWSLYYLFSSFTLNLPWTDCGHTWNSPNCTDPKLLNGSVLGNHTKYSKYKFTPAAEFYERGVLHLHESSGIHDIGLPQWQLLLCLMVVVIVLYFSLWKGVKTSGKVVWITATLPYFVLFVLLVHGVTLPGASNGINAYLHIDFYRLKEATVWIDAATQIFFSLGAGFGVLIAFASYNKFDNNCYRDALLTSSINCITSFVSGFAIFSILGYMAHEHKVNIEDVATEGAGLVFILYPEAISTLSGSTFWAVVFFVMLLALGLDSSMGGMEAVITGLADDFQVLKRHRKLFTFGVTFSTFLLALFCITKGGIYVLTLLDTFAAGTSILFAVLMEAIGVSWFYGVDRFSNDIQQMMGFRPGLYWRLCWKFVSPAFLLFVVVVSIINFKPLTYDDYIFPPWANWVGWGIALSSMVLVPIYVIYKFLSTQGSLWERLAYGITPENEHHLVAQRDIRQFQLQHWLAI
Type: cell-based
Procedure, shortened: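 Membranes from COS-7 cells transfected with human NET were incubated with [3H]nisoxetine (4.3 nM) with or without peptide (1 nM to 100 μM, triplicate) for 1 h at RT. Filter-retained radioactivity was counted by liquid scintillation, and values are given as pIC50. Data are means of 2–5 experiments in triplicate; peptide concentration was set by calibrated HPLC at 214 nm.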

Row | Compound | Activity
1 | CC(C)[C@H](NC(=O)CNC(=O)[C@@H]1CCC(=O)N1)C(=O)N[C@H]1CSSC[C@@H](C(=O)O)NC(=O)[C@@H]2[C@@H](O)CCN2C(=O)[C@H](Cc2cnc[nH]2)NC(=O)[C@@H]2CSSC[C@H](NC1=O)C(=O)NCC(=O)N[C@@H](Cc1ccc(O)cc1)C(=O)N[C@@H](CCCCN)C(=O)N[C@@H](C1CCCCC1)C(=O)N2 | Active
2 | CC(C)C[C@@H]1NC(=O)CNC(=O)[C@@H]2CSSC[C@H](NC(=O)[C@H](CC(C)C)NC(=O)[C@H](CCCCN)NC1=O)C(=O)N[C@@H](Cc1cnc[nH]1)C(=O)N1CC[C@H](O)[C@H]1C(=O)N[C@H](C(=O)O)CSSC[C@H](NC(=O)[C@@H](NC(=O)CNC(=O)[C@@H]1CCC(=O)N1)C(C)C)C(=O)N2 ([pGlu]GVCCGLKLCH[Pro(3S-OH)]C-OH; disulfide 4-13, 5-10) | inactive
3 | CC(C)C[C@@H]1NC(=O)[C@H](CCCCN)NC(=O)[C@H](Cc2ccc(O)cc2)NC(=O)CNC(=O)[C@@H]2CSSC[C@@H](NC1=O)C(=O)N[C@@H](Cc1cnc[nH]1)C(=O)N1CC[C@H](O)[C@H]1C(=O)N[C@H](C(=O)O)CSSC[C@H](NC(=O)[C@@H](NC(=O)CNC(=O)[C@@H]1CCC(=O)N1)C(C)C)C(=O)N2 | inactive
4 | CC(C)C[C@@H]1NC(=O)[C@H](CCCCN)NC(=O)[C@H](Cc2ccc(O)cc2)NC(=O)CNC(=O)[C@@H]2CSSC[C@H](NC1=O)C(=O)N[C@@H](Cc1cnc[nH]1)C(=O)N1CC[C@H](O)[C@H]1C(=O)N[C@@H](C(=O)O)CSSC[C@H](NC(=O)[C@@H](NC(=O)CNC(=O)[C@@H]1CCC(=O)N1)C(C)C)C(=O)N2 | inactive
5 | CC(C)[C@H](NC(=O)CNC(=O)[C@@H]1CCC(=O)N1)C(=O)N[C@H]1CSSC[C@@H](C(=O)O)NC(=O)[C@@H]2[C@@H](O)CCN2C(=O)[C@H](Cc2cnc[nH]2)NC(=O)[C@@H]2CSSC[C@H](NC1=O)C(=O)NCC(=O)N[C@@H](Cc1ccc(O)cc1)C(=O)N[C@@H](CCCCN)C(=O)N[C@@H](C(C)C)C(=O)N2 ([pGlu]GVCCGYKVCH[Pro(3S-OH)]C-OH; disulfide 4-13, 5-10) | inactive
6 | COc1ccc(C[C@@H]2NC(=O)CNC(=O)[C@@H]3CSSC[C@H](NC(=O)[C@H](CC4CCCCC4)NC(=O)[C@H](CCCCN)NC(=O)[C@H](Cc4ccc(O)cc4)NC2=O)C(=O)N[C@@H](Cc2c[nH]c4ccccc24)C(=O)N2CC[C@H](O)[C@H]2C(=O)N[C@H](C(=O)O)CSSC[C@H](NC(=O)[C@@H](NC(=O)CNC(=O)[C@@H]2CCC(=O)N2)C(C)C)C(=O)N3)cc1 ([pGlu]GVCCGY(Me)YK[Cha]CW[Pro(3S-OH)]C-OH; disulfide 4-14, 5-11) | Active
7 | CC[C@H](C)[C@@H]1NC(=O)CNC(=O)[C@@H]2CSSC[C@H](NC(=O)[C@H](CC(C)C)NC(=O)[C@H](CCCCN)NC1=O)C(=O)N[C@@H](Cc1cnc[nH]1)C(=O)N1CC[C@H](O)[C@H]1C(=O)N[C@H](C(=O)O)CSSC[C@H](NC(=O)[C@@H](NC(=O)CNC(=O)[C@@H]1CCC(=O)N1)C(C)C)C(=O)N2 | inactive
8 | CC(C)C[C@@H]1NC(=O)[C@H](CCCCN)NC(=O)[C@H](Cc2ccc(O)cc2)NC(=O)CNC(=O)[C@H]2CSSC[C@@H](NC1=O)C(=O)N[C@@H](Cc1cnc[nH]1)C(=O)N1CC[C@H](O)[C@H]1C(=O)N[C@H](C(=O)O)CSSC[C@H](NC(=O)[C@@H](NC(=O)CNC(=O)[C@@H]1CCC(=O)N1)C(C)C)C(=O)N2 | inactive
9 | CC(C)C[C@@H]1NC(=O)[C@H](CCCCN)NC(=O)[C@H](Cc2ccc(O)cc2)NC(=O)CNC(=O)[C@@H]2CSSC[C@H](NC1=O)C(=O)N[C@@H](Cc1cnc[nH]1)C(=O)N1CC[C@H](O)[C@H]1C(=O)N[C@H](C(=O)O)CSSC[C@@H](NC(=O)[C@@H](NC(=O)CNC(=O)[C@@H]1CCC(=O)N1)C(C)C)C(=O)N2 | inactive
10 | CC(C)C[C@@H]1NC(=O)[C@H](CCCCN)NC(=O)[C@H](C(c2ccccc2)c2ccccc2)NC(=O)CNC(=O)[C@@H]2CSSC[C@H](NC1=O)C(=O)N[C@@H](Cc1cnc[nH]1)C(=O)N1CC[C@H](O)[C@H]1C(=O)N[C@H](C(=O)O)CSSC[C@H](NC(=O)[C@@H](NC(=O)CNC(=O)[C@@H]1CCC(=O)N1)C(C)C)C(=O)N2 | inactive
11 | CC(C)C[C@@H]1NC(=O)[C@H](CCCCN)NC(=O)[C@H](Cc2ccc(O)cc2)NC(=O)CNC(=O)[C@@H]2CSSC[C@H](NC1=O)C(=O)N[C@@H](Cc1cnc[nH]1)C(=O)N1CC[C@H](O)[C@H]1C(=O)N[C@@H](C(=O)O)CSSC[C@@H](NC(=O)[C@@H](NC(=O)CNC(=O)[C@@H]1CCC(=O)N1)C(C)C)C(=O)N2 | Active
12 | CC(C)C[C@@H]1NC(=O)[C@H](CCCCN)NC(=O)[C@H](Cc2ccccc2)NC(=O)CNC(=O)[C@@H]2CSSC[C@H](NC1=O)C(=O)N[C@@H](Cc1cnc[nH]1)C(=O)N1CC[C@H](O)[C@H]1C(=O)N[C@H](C(=O)O)CSSC[C@H](NC(=O)[C@@H](NC(=O)CNC(=O)[C@@H]1CCC(=O)N1)C(C)C)C(=O)N2 ([pGlu]GVCCGFKLCH[Pro(3S-OH)]C-OH; disulfide 4-13, 5-10) | inactive
13 | CC(C)C[C@@H]1NC(=O)[C@H](CCCCN)NC(=O)[C@H](Cc2ccc(O)cc2)NC(=O)CNC(=O)[C@@H]2CSSC[C@H](NC1=O)C(=O)N[C@@H](Cc1c[nH]c3ccccc13)C(=O)N1CC[C@H](O)[C@H]1C(=O)N[C@H](C(=O)O)CSSC[C@H](NC(=O)[C@@H](NC(=O)CNC(=O)[C@@H]1CCC(=O)N1)C(C)C)C(=O)N2 ([pGlu]GVCCGYKLCW[Pro(3S-OH)]C-OH; disulfide 4-13, 5-10) | Active
14 | CC(C)C[C@@H]1NC(=O)[C@H](CCCCN)NC(=O)[C@@H](Cc2ccc(O)cc2)NC(=O)CNC(=O)[C@@H]2CSSC[C@H](NC1=O)C(=O)N[C@@H](Cc1cnc[nH]1)C(=O)N1CC[C@H](O)[C@H]1C(=O)N[C@H](C(=O)O)CSSC[C@H](NC(=O)[C@@H](NC(=O)CNC(=O)[C@@H]1CCC(=O)N1)C(C)C)C(=O)N2 | inactive
15 | CC(C)C[C@@H]1NC(=O)[C@H](CCCCN)NC(=O)[C@H](Cc2ccc(O)cc2)NC(=O)CNC(=O)[C@@H]2CSSC[C@H](NC1=O)C(=O)N[C@@H](Cc1cccc3ccccc13)C(=O)N1CC[C@H](O)[C@H]1C(=O)N[C@H](C(=O)O)CSSC[C@H](NC(=O)[C@@H](NC(=O)CNC(=O)[C@@H]1CCC(=O)N1)C(C)C)C(=O)N2 | Active
16 | CC(C)C[C@@H]1NC(=O)[C@H](CCCCN)NC(=O)[C@H](Cc2ccc(O)cc2)NC(=O)CNC(=O)[C@@H]2CSSC[C@H](NC1=O)C(=O)N[C@@H](Cc1ccccc1)C(=O)N1CC[C@H](O)[C@H]1C(=O)N[C@H](C(=O)O)CSSC[C@H](NC(=O)[C@@H](NC(=O)CNC(=O)[C@@H]1CCC(=O)N1)C(C)C)C(=O)N2 ([pGlu]GVCCGYKLCF[Pro(3S-OH)]C-OH; disulfide 4-13, 5-10) | Active
17 | COc1ccc(C[C@H]2NC(=O)[C@H](Cc3cnc[nH]3)NC(=O)[C@@H]3CSSC[C@H](NC(=O)[C@@H](NC(=O)[C@@H](NC(=O)CNC(=O)[C@@H]4CCC(=O)N4)C(C)C)CSSC[C@@H](C(=O)O)NC2=O)C(=O)NCC(=O)N[C@@H](Cc2ccc(O)cc2)C(=O)N[C@@H](CCCCN)C(=O)N[C@@H](CC(C)C)C(=O)N3)cc1 | Active
18 | COc1ccc(C[C@H]2CC(=O)N[C@@H](CCCCN)C(=O)N[C@@H](CC(C)C)C(=O)N[C@H]3CSSC[C@H](NC(=O)[C@@H](NC(=O)[C@@H](NC(=O)CNC(=O)[C@@H]4CCC(=O)N4)C(C)C)CSSC[C@@H](C(=O)O)NC(=O)[C@@H]4[C@@H](O)CCN4C(=O)[C@H](Cc4cnc[nH]4)NC3=O)C(=O)NCC(=O)N2)cc1 | inactive
